The source of these data is ChEMBL document CHEMBL1649302, “New small-molecule inhibitor class targeting human immunodeficiency virus type 1 virion maturation” (Antimicrob Agents Chemother, 2009).

Data set [1] in a line: Cytotoxicity against human MT2 cells after 6 days by XTT assay. It counts as cell-based. The gist of the method: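 Uninfected cells were incubated with half-log compound dilutions for 6 days, then given XTT/PMS for 4 h and read at 450 nm. CC50 was the concentration reducing formazan to 50% of uninfected, compound-free cells. Values are means ± SD from 3–5 experiments or individual values.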
(In general: Tetrazolium assays rely on reduction of a dye to a coloured formazan, in cell work by metabolically active cells.)

Data set [2] can be described thus: Cytotoxicity against human PM1 cells after 5 days by XTT assay. The format is cell-based. The gist of the method:
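CC50 in uninfected PM1 cells was measured by the XTT dye-reduction method: XTT/PMS for 4 h, absorbance at 450 nm, 50% of compound-free formazan.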

Data set [3] is described as follows: Therapeutic index, ratio of CC50 for human MT2 cells to EC50 for HIV1 92HT594 infected in human MT2 cells. The format is cell-based. To be noted: read-out: TI. Summed up:
(§1)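 TI was the mean CC50 (XTT, uninfected MT-2) divided by the mean EC50, determined for each cell line in each experiment.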

A short description of data set [4]: Therapeutic index, ratio of CC50 for human MT2 cells to EC50 for HIV1 92HT599 infected in human MT2 cells. It counts as cell-based. To be noted: read-out: TI. Summed up:
as §1

For data set [5], the system named is Human immunodeficiency virus 1. Nature of the data set: Antiviral activity against HIV1 NL4-3 infected in human HeLa cells assessed as decrease in single-cycle viral infection after 72 hrs by beta-galactosidase reporter gene assay. To be noted: Human immunodeficiency virus 1, NL4-3, HeLa. The format is functional, organism-based. The gist of the method: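 HeLa CD4 LTR/beta-Gal cells (1 × 10⁴/well, DMEM + 10% FBS) were pre-dosed with half-log compound dilutions. They were infected at MOI 0.03 with single-cycle NL4-3 reporter virus made by cotransfecting HEK 293 cells with pNL4-3deltaEnv and an NL4-3 envelope vector. EC50 is from beta-gal reporter activity relative to infected untreated cells, across three experiments.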

Data set [6] has as its system Human immunodeficiency virus 1. The data set can be described thus: Antiviral activity against HIV1 NL4-3 infected in HEK293 cells assessed as decrease in virus production at 2 times EC90 after 72 hrs by beta-galactosidase reporter gene assay. It counts as functional. For orientation: In a reporter assay the amount or activity of a reporter protein is the signal.
For data set [7], the system named is Human immunodeficiency virus 1. Nature of the data set: Antiviral activity against HIV1 assessed as inhibition of virion maturation-associated CA/SP1 processing at 2 times EC90. It counts as functional, organism-based.
Data set [8] deals with Human immunodeficiency virus 1. Nature of the data set: Selectivity ratio of EC50 for HIV1 harboring capsid I201V mutant protein infected in human HeLa cells to EC50 for wild type HIV1 infected in human HeLa cells. It counts as functional. The gist of the method:
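MT-2 cells were infected for 2 h with wild-type NL4-3 or recombinant NL4-3 carrying CA I201V or SP1 A1V. They were then cocultured with HeLa CD4 LTR/beta-Gal indicator cells in serially diluted compound. Beta-gal reporter was read after 4 days. EC50s are means ± SD of 3–6 experiments. Fold change is mutant EC50 divided by wild-type EC50.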

The subject of data set [9] is Human immunodeficiency virus 1. Nature of the data set: Antiviral activity HIV1 WEJO infected in human PBMC after 7 days by scintillation counting. To be noted: Human immunodeficiency virus 1, WEJO, 168 h. The format is functional, organism-based. The gist of the method: (§2)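 Fresh PBMCs from HIV/HBV-seronegative donors were PHA-stimulated (4 μg/ml, 48–72 h) and kept with IL-2 (20 U/ml), with at least two donors pooled. Cells were seeded at 5 × 10⁴/well and infected (final MOI ≅0.1) with nine compound concentrations in triplicate wells. After 7 days, reverse transcriptase activity was measured in cell-free supernatant.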

For data set [10], the system named is Human immunodeficiency virus 1. Nature of the data set: Antiviral activity HIV1 92BR014 infected in human PBMC after 7 days by scintillation counting. It counts as functional, organism-based. To be noted: Human immunodeficiency virus 1, 92BR014, 168 h. Summed up: as §2
The subject of data set [11] is Human immunodeficiency virus 1. The data set can be described thus: Antiviral activity HIV1 92TH026 infected in human PBMC after 7 days by scintillation counting. The format is functional, organism-based. To be noted: Human immunodeficiency virus 1, 92TH026, 168 h. Summed up:
as §2

Data set [12] concerns Human immunodeficiency virus 1. The data set can be described thus: Antiviral activity HIV1 93TH074 infected in human PBMC after 7 days by scintillation counting. The format is functional, organism-based. To be noted: Human immunodeficiency virus 1, 93TH074, 168 h. The gist of the method: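 PBMCs came from buffy coats pooled from 3–4 seronegative donors, were PHA-stimulated (1.5 μg/ml, 3 days) and frozen. Thawed cells were infected 1 h at 37°C with virus input set by TCID50, then pelleted and resuspended in IL-2 (10 ng/ml). They were plated at 4 × 10⁵ cells/ml onto compounds for 7 days at 37°C. Supernatant RT activity was measured by Quan-T-RT scintillation assay.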

The subject of data set [13] is Human immunodeficiency virus 1. The data set can be described thus: Antiviral activity HIV1 96USHIPS7 infected in human PBMC after 7 days by scintillation counting. The format is functional, organism-based. To be noted: Human immunodeficiency virus 1, 96USHIPS7, 168 h. Summed up:
as §2

A short description of data set [14]: Therapeutic index, ratio of CC50 for human PBMC to EC50 for HIV1 91US005 infected in human PBMC. To be noted: read-out: TI. The gist of the method: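 TI was the mean PBMC CC50 divided by the mean EC50 from the 7-day PBMC reverse transcriptase assay.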
A short description of data set [15]: Therapeutic index, ratio of CC50 for human PBMC to EC50 for HIV1 92BR014 infected in human PBMC. To be noted: read-out: TI. The gist of the method: (§3)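 PHA-stimulated (4 μg/ml, 48 to 72 h) PBMCs pooled from at least two seronegative donors, kept with 20 U/ml IL-2, plated at 5 × 10⁴ cells/well. Infected with clinical isolate (final MOI ≅0.1) alongside nine compound concentrations in triplicate wells, 7 days. Supernatant reverse transcriptase activity measured. TI is mean PBMC CC50 divided by mean EC50.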

A short description of data set [16]: Therapeutic index, ratio of CC50 for human PBMC to EC50 for HIV1 92BR026 infected in human PBMC. To be noted: read-out: TI.
Data set [17] in a line: Therapeutic index, ratio of CC50 for human PBMC to EC50 for HIV1 92HT594 infected in human PBMC. To be noted: read-out: TI. Summed up:
(§4)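 Frozen PHA-stimulated (1.5 μg/ml, 3 days) buffy-coat PBMCs pooled from three or four seronegative donors. Infected with a TCID50-based virus input per 10⁶ cells for 1 h at 37°C, then pelleted and resuspended in 10 ng/ml IL-2. Plated at 4 × 10⁵ cells/ml on compound dilutions for 7 days at 37°C. Supernatant RT measured by Quan-T-RT. TI is mean CC50 divided by mean EC50.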

Data set [18] in a line: Therapeutic index, ratio of CC50 for human PBMC to EC50 for HIV1 92HT599 infected in human PBMC. To be noted: read-out: TI. Summed up: as §4
Data set [19] in a line: Therapeutic index, ratio of CC50 for human PBMC to EC50 for HIV1 92RW009 infected in human PBMC. To be noted: read-out: TI. Summed up:
as §4

A short description of data set [20]: Therapeutic index, ratio of CC50 for human PBMC to EC50 for HIV1 92TH014 infected in human PBMC. To be noted: read-out: TI. The gist of the method:
as §3

A short description of data set [21]: Therapeutic index, ratio of CC50 for human PBMC to EC50 for HIV1 92TH026 infected in human PBMC. To be noted: read-out: TI. Summed up: as §3
The nature of data set [22]: Therapeutic index, ratio of CC50 for human PBMC to EC50 for HIV1 93BR023 infected in human PBMC. To be noted: read-out: TI. The gist of the method:
as §3

Data set [23] in a line: Therapeutic index, ratio of CC50 for human PBMC to EC50 for HIV1 96USHIPS7 infected in human PBMC. To be noted: read-out: TI. Summed up:
as §3

A short description of data set [24]: Therapeutic index, ratio of CC50 for human PBMC to EC50 for HIV1 98IN022 infected in human PBMC. To be noted: read-out: TI. Summed up: as §4

As usually defined, the CC50 is the concentration that lowers cell viability or growth by half. A word on the EC50: it is the concentration needed to bring the measured effect to its halfway point.

Calls of active or inactive are those of the source. No cut-off for these calls is given here.

Take `CC(C)(C)c1ccc(C(Cn2cccc(C(F)(F)F)c2=O)NC2Cc3ccccc3C2)cc1` (centres undefined): the CC50 at 144 h in data set [1] stood at 15 µM. The CC50 at 120 h in [2] came to 19 µM. Also, the selectivity ratio in data set [3] was 79; in data set [4] it was 90; in data set [14] it was under 1; in data set [15], 2; in data set [16], under 1; in data set [17], 15. For the same compound, the selectivity ratio in data set [18] is 12; in [19] it was 12; in data set [20], under 1; in data set [21], under 1; in data set [22], under 1; in data set [23], under 1. In addition, the selectivity ratio in data set [24] was 13. Further, the EC50 is over 10 µM in [5]; 1.5 µM in data set [9]; 7 µM in data set [10]; over 17 µM in data set [11]; 0.12 µM in [12]; over 17 µM in [13]. Besides, in data set [6], the “inhibition (INH)” value turned out to be 92%. In data set [7], the inhibition result was “Active”. In addition, the “Ratio EC50” value in [8] is on record as over 49.
